Bioassay records deposited in PubChem BioAssay by several laboratories.
NRP1-CendR mod: NRP-1/CendR interaction modulation | AID 602438 | hit rate 0.85% among 360,000 | FAM-RPARPAR peptide binding to NRP-1, fluorescence polarization | inhibition, % at 25 µM;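 active means inhibition or corrected inhibition above about 18%, plus a signal ratio from 0.5 to 1.5, limit read from the data, passing the limit was not always enough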
PLCg1 inh: PLC-gamma1 (human) inhibition, primary screen | P19174 | purified PLC-gamma1, fluorogenic substrate, fluorescence | inhibition, % at 12.2 µM | hit rate 0.84% among 370,000; in the data active means inhibition above about 9.5%
DDE Tn6 FP inh: disrupts Tn6 cyclic peptide binding to fibrin D-Dimer-E complex; P02675; Fibrin DD(E) TRITC-Tn6 fluorescence polarization displacement; inhibition, % at 8.3 µM; hit rate 0.21% among 370,000;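 active means inhibition above a per-campaign cutoff: mean of compounds within control limits plus 3 SD, cut at about 15% in these data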;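 further: 0% = median of all compound wells on the plate and 100% = blocking peptide control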
DDE Tn7 FP inh: disrupts Tn7 cyclic peptide binding to fibrin D-Dimer-E complex; inhibition, % at 8.3 µM; FP displacement of FITC-Tn7 peptide from fibrin DD(E); 0% = median of compound wells per plate; AID 720508; P02675; hit rate 0.13% among 370,000;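 active means inhibition above the mean of compounds falling within the control limits plus 3 SD of them, cut at about 14% in these data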;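 further: 0% = plate median of compound wells and 100% = 10 µM Aha-Tn7 peptide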
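system = human fibrin DD(E) protein | quantity = DD(E) 2 µM final | medium = Tris/NaCl/CaCl2 buffer, pH 7.8 | also added = labelled Tn7 tracer, 0.1 µM | compound dosing = single point at 8.3 µM | timing = compound with protein 10 min, then 3 h after probe, room temperature | signal = FP measurement | benchmarks = Aha-Tn7 high control | repeats = one replicate per compound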
PLCb3 inh: inhibitors of human phospholipase C beta3 | Q01970 | Purified PLC-beta3, fluorogenic substrate, fluorescence | inhibition, % at 12.2 µM | hit rate 0.18% among 370,000 | AID 720704; in the data active means inhibition above about 11%;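 further: 0% = median of compound wells on plate and 100% = full blocker control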
proKLK7 act: activators of human kallikrein-7 zymogen. activation, % at 7 µM. AID 652039. P49862. purified proKLK7, EDANS-DABCYL substrate fluorescence; 100% is mature enzyme control, 0% vehicle. hit rate 0.9% among 370,000;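 active means activation above the mean of all tested compounds plus 3 SD, computed per campaign excluding outliers beyond control limits, cut at about 13% in these data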
Target sequence (P49862 whole entry, looked up): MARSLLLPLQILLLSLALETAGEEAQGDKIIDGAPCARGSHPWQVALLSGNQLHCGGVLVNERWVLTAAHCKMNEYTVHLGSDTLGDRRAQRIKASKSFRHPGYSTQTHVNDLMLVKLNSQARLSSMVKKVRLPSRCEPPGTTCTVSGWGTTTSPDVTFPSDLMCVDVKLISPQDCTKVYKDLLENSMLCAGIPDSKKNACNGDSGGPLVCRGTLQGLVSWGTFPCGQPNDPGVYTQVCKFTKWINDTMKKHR
KLK7 act conf: confirmation of human kallikrein-7 zymogen activators; purified proKLK7, EDANS-DABCYL substrate fluorescence; scaled: vehicle 0, mature enzyme 100; hit rate 68% among 3,200; shares compounds with proKLK7 act; AID 686949; activation, % at 7 µM;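 active means activation, as change over the incubation, above the mean of all tested compounds plus 3 SD, cut at about 13% in these data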
EDANS-DABCYL int: fluorescence interference counter-screen for KLK7 activators | shares compounds with proKLK7 act | EDANS-DABCYL substrate fluorescence interference, no enzyme, 4 h; solvent 0%, active enzyme control 100% | activation, % at 7 µM | hit rate 80% among 3,200 | AID 686952;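 active means activation above the all-compound mean plus 3 SD, ignoring values outside control-based bounds, cut at about 4.8% in these data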;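 further: value is the 4 h activation minus the activation read at time zero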
EDANS interf: EDANS fluorescence interference in dose response, no enzyme; shares compounds with proKLK7 act; EDANS-DABCYL peptide fluorescence interference; EC50, µM; hit rate 20% among 250;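 active means compounds that raise the fluorescence signal in this interference counterscreen, with EC50 at or below 10 µM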;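 further: intact quenched peptide substrate alone read at 355 nm excitation and 520 nm emission; signal is fluorescence gain from T0 to T4 after four hours at room temperature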
Starred values were filed as active, the others as inactive; i = inactive; nt = no result shown. Shown are actives, neighbours in structure and some others; about 3% of the full set was active somewhere.

SMILES | NRP1-CendR mod | PLCg1 inh | DDE Tn6 FP inh | DDE Tn7 FP inh | PLCb3 inh | proKLK7 act | KLK7 act conf | EDANS-DABCYL int | others
CCC1CCCN1Cn1cnc2c([nH]c3ccc(OC)cc32)c1=O (configuration not stated) | 14.9 | -173.6 | -2.7 | 5.1 | -223.3 | 27.1* | 12.1 | 10.7*
COc1cc2c(cc1OC)/C(=C/C#N)NC(C)(C)C2 | -7.9 | -155.9 | 5.0 | -4.2 | -207.8 | 19.3* | 11.8 | 13.5*
CNC(=S)NNC(=O)c1cccc(N(C)C)c1 | 10.8 | -18.7 | 4.9 | -3.2 | -23.3 | 14.3* | 12.9* | 12.1*
CC(=O)Nc1ccc(C(CCCc2ccccc2)C2=CCCCC2)cc1 (configuration not stated) | nt | 1.2 | -1.2 | -11.6 | 1.7 | -0.1 | nt | nt
CC1(C)C2CCC1(C)C(OC(=O)C[n+]1ccccc1N)C2 (configuration not stated) | -6.1 | -17.1 | -6.5 | -4.2 | -35.8 | 52.3* | 99.4* | 100.3*
CCN(CC)Cc1c(O)ccc2c(C)c(CC(=O)OC)c(=O)oc12 | 47.0* | i | 7.3 | 2.6 | i | 58.3* | 64.9* | 67.1*
COCCCn1c(C(=O)NCCN2CCOCC2)cc2c(=O)n3ccccc3nc21 | -0.3 | i | 11.2 | 1.2 | i | 82.6* | 71.7* | 75.3*
Cc1c(NC(=O)C2CCCN(S(=O)(=O)c3ccc(Cl)s3)C2)c(=O)n(-c2ccccc2)n1C (configuration not stated) | nt | -0.1 | -10.0 | 5.6 | -0.1 | -0.1 | nt | nt
C[C@H]1C2CC(OC(=O)Nc3cccc(F)c3)C(C2)[C@H]2CCCCN21 (some centres not stated) | nt | -0.7 | 2.7 | 8.1 | 1.4 | -0.4 | nt | nt
COC(=O)Cc1cc(=O)oc2cc(O)ccc12 | 8.6 | i | -6.2 | 8.7 | i | 50.1* | 75.0* | 68.7*
CCC[C@@H](/C=C/C(=O)OC(C)(C)C)Sc1ccccc1OC | nt | -1.8 | -3.8 | 3.3 | 4.1 | -0.5 | nt | nt
CN(C)C=Nc1ccc2nn(-c3ccccc3)nc2c1 | 12.9 | i | 4.4 | -0.9 | i | 18.6* | 66.0* | 69.2*
O=C(Nc1c(-c2ccccc2)nc2ncccn12)c1ccc(F)cc1 | nt | -265.4 | -7.0 | -2.0 | -325.1 | 14.4* | 12.3 | 10.6*
COc1ccc(NC(=O)COC(=O)c2c(NC(C)=O)sc(C)c2C)cc1 | -5.0 | -0.8 | -1.2 | 11.7 | -1.6 | 25.9* | -0.8 | -1.0
COC(=O)c1ccc(N2C(c3cc(OC)cc(OC)c3)=Cc3ccc(-c4ccc(C(N)=O)cc4)cc3C2CC(=O)C2CC2)cc1 (configuration not stated) | -4.7 | i | -8.4 | 1.7 | i | 40.4* | 57.0* | 23.1* | EDANS interf=>69.5
CC(Sc1nc(=O)cc(N)n1CCc1ccccc1)C(=O)NCc1ccccc1 (configuration not stated) | -5.9 | -5.5 | 4.0 | 5.8 | -10.5 | 0.3 | nt | nt
Cc1c(O)ccc2cc(S(=O)(=O)c3ccccc3)c(=O)oc12 | -1.7 | i | -5.0 | 2.8 | i | 45.1* | 70.0* | 72.5*
CN(C(=O)c1sc2nc(N3CCOCC3)c3c(c2c1N)CCCC3)c1ccccc1 | 6.9 | -122.8 | 5.4 | -8.4 | -185.5 | -1.4 | nt | nt
Cc1cccc(S(=O)(=O)Nc2cccc(-c3cn4ccsc4n3)c2)c1 | 2.8 | 2.6 | -3.8 | 1.5 | 3.0 | -0.3 | nt | nt
CCCCCCNC(=O)C1CSCCS(=O)(=O)N1Cc1ccc(F)cc1 (configuration not stated) | nt | 1.6 | 1.1 | 0.0 | 4.7 | -0.1 | nt | nt
CCCCCn1c(=NC(C)=O)c(C#N)cc2c(=O)n3ccccc3nc21 | 1.2 | -83.6 | 1.5 | -1.1 | -115.6 | 6.2 | nt | nt
